Experimental data from different studies.
Protocols differ between the studies behind these lines.
Cell line: A549
Read-out: cell growth or viability

Compound	method	tested at	inhibition
COc1ccccc1/C=C1\SC(=S)N(CC(=O)Nc2ccccc2)C1=O	MTT	10 µM	38.3%
COc1ccc2c(c1)C(=NNc1nc3ccccc3n(C)c1=O)C(=O)N2		30 µM	85.9%
COc1cc(CNC(=O)CCCC/C=C/C(C)C)ccc1O	SRB	10 µM	0%
O=C(CN1C(=O)/C(=C/c2ccc(O)cc2)SC1=S)Nc1ccccc1	MTT	10 µM	29.6%
O=C1Nc2ccc(Cl)cc2/C1=N/NC(=O)c1cc2ccccc2[nH]1		30 µM	60.6%
O=C(CN1C(=O)/C(=C/c2cccc(F)c2)SC1=S)Nc1ccccc1	MTT	10 µM	26.1%
COc1ccc2c(c1)/C(=N/NC(=O)c1cc3ccccc3[nH]1)C(=O)N2		30 µM	85.3%
Cn1c(=O)c(NN=C2C(=O)Nc3ccc(Br)cc32)nc2ccccc21		30 µM	84.9%
CCN(CC)CCNC(=O)c1c(C)[nH]c(/C=C2\C(=O)Nc3ccc(F)cc32)c1C		30 µM	85.7%
O=C(CN1C(=O)/C(=C/c2ccc([N+](=O)[O-])cc2)SC1=S)Nc1ccccc1	MTT	10 µM	24.4%
COc1cc2ncnc(NN=C3C(=O)Nc4ccc(F)cc43)c2cc1OC		10 µM	7.1%
CN1C(=O)/C(=N\NC(=O)c2cc3ccccc3[nH]2)c2cc(Br)ccc21		30 µM	97.4%
COc1ccc(-c2nc(NN=C3C(=O)Nc4ccc(Br)cc43)c3ccccc3n2)cc1OC		10 µM	77.1%
O=C1Nc2ccc(Br)cc2/C1=N/NC(=O)c1cc2ccccc2[nH]1		30 µM	77%
COc1cc2ncnc(NN=C3C(=O)Nc4ccccc43)c2cc1OC		30 µM	32.9%
COc1cccc(NC(=O)CN2C(=O)/C(=C/c3ccc(F)cc3)SC2=S)c1	MTT	10 µM	22.3%
COc1ccc2c(c1)/C(=N/NC(=O)c1cc3ccccc3[nH]1)C(=O)N2C		30 µM	97.4%
COc1cccc(/C=C2\SC(=S)N(CC(=O)Nc3ccccc3)C2=O)c1	MTT	10 µM	25.7%
CN1C(=O)/C(=N\NC(=O)c2cc3ccccc3[nH]2)c2ccccc21		30 µM	94.9%
Cc1ccc2c(c1)C(=NNc1nnc(Cc3ccccc3)c3ccccc13)C(=O)N2		30 µM	85%
